The source of these data is article PMC8359128 (ACS Omega, 2021).

In assay [1] the target is T1, human CB1 receptor (Homo sapiens, UniProt P21554). Put plainly: Competitive radioligand. It is filed as binding. The settings on record: for inhibition at 10 µM: read-out: % displacement at 10 μM CB1.
Assay [2] deals with T2, human CB2 receptor (Homo sapiens, UniProt P34972). Put plainly: [35S]-GTPγS functional assay, CB2. Type of assay: biochemical. The settings on record: for functional behavior at CB2: GTPγS. In general terms: GTPγS resists hydrolysis and so accumulates on activated G proteins.
Assay [3] addresses T2, human CB2 receptor. The assay can be described thus: Competitive radioligand. Type of assay: binding. The settings on record: for inhibition at 10 µM: read-out: % displacement at 10 μM CB2.
Assay [4] addresses T1, human CB1 receptor. Put plainly: [35S]-GTPγS functional assay, CB1. The settings on record: for functional behavior at CB1: GTPγS. It is filed as biochemical. Put shortly: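 Membranes (20 µg) from HEK293 cells stably expressing human CB1, incubated with 0.5 nM [35S]-GTPγS, 30 µM GDP and test compound in 50 mM Tris-HCl, 150 mM NaCl, 9 mM MgCl2, 0.2 mM EGTA, 1.4 mg/mL BSA, pH 7.4. Incubation 2 h, 37 °C, gentle shaking. […] Filtration, scintillation counting. Duplicates; EC50 by nonlinear regression.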

For assay [5] the following is noted: (−)-trans vs (+)-trans isomer; cited from earlier work.
Where [6] appears, read: IC50 CB2 displacement (bound given in text).
Where [7] appears, read: IC50 ± SEM CB2, competitive radioligand binding, triplicate.

One may read the EC50 as the concentration at which the effect is half-maximal. A high value points to a need for much substance. In general, Ki refers to the dissociation constant of the complex between target and ligand, obtained from inhibition or displacement. Read a low Ki as higher affinity. A word on the IC50: it is the concentration needed to halve the response being measured.

T1 sequence (P21554 whole entry): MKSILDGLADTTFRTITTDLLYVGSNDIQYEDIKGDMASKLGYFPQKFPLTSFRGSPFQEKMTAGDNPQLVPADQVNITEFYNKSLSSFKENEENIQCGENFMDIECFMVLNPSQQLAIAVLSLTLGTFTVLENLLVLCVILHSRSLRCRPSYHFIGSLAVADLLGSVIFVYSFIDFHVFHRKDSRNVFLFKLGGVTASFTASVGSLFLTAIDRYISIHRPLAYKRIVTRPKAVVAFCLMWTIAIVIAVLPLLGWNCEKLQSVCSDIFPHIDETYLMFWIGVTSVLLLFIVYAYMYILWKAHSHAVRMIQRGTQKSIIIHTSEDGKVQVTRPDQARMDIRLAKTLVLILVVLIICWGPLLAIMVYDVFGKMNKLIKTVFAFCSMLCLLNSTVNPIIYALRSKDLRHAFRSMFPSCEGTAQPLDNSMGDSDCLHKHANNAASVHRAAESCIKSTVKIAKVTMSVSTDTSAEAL
T2 sequence (P34972 whole entry): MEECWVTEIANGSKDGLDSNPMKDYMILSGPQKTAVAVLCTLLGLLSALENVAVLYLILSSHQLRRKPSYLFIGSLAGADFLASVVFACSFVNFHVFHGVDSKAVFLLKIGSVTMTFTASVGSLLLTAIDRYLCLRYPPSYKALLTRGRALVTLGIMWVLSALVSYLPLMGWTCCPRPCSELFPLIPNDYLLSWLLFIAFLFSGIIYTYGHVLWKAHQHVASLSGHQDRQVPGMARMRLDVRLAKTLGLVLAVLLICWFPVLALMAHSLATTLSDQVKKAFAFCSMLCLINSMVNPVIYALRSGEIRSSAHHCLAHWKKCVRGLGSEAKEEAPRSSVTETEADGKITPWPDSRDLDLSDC

Take `C[C@H]1CC[C@H]2[C@H](C1)c1c(O)cc(-c3cccc4c3oc3ccccc34)cc1OC2(C)C` [11H, (6aS,9S,10aS)-3-(Dibenzo[b,d]furan-4-yl)-6,6,9-trimethyl-6a,7,8,9,10,10a-hexahydro-6H-benzo[c]chromen-1-ol]: the inhibition at 10 µM on human CB1 receptor [1] came to 29.4%; on human CB2 receptor [3], 76.2%. On human CB2 receptor [2] (EC50 GTPγS CB2, duplicate), a half-maximal effect (EC50) was put at 5730 ± 3290 nM. Moreover, the “functional behavior at CB2” value at human CB2 receptor [2] is recorded as “agonists”. On human CB2 receptor [3], this compound yielded a Ki of 63.7 ± 8.19 nM. For the same compound, the IC50 is ≤ 3200 nM at human CB2 receptor [3] (setting [6]) and 127 ± 16.4 nM on human CB2 receptor [3] (setting [7]).

Take `C[C@H]1CC[C@H]2[C@H](C1)c1c(O)cc(-c3csc4ccccc34)cc1OC2(C)C` [11J, (6aS,9S,10aS)-3-(Benzo[b]thiophen-3-yl)-6,6,9-trimethyl-6a,7,8,9,10,10a-hexahydro-6H-benzo[c]chromen-1-ol]: on human CB1 receptor [4], the EC50 was determined as 1470 ± 708 nM and the “functional behavior at CB1” value is reported as “agonists”. Moreover, on human CB1 receptor [1], the IC50 is > 2000 nM, the Ki was > 1000 nM and the inhibition at 10 µM amounted to 56.4%. Moreover, on human CB2 receptor [2], the “functional behavior at CB2” value is on record as “agonists”. At human CB2 receptor [3], the Ki amounted to 40.2 ± 2.91 nM and the inhibition at 10 µM stood at 70.4%. Moreover, the IC50 at human CB2 receptor [3] (setting [6]) is ≤ 3200 nM. Also, the IC50 at human CB2 receptor [3] (setting [7]) was 80.4 ± 5.82 nM.

As to `C[C@H]1CC[C@H]2[C@H](C1)c1c(O)cc(-c3cc(C(F)(F)F)cc(C(F)(F)F)c3)cc1OC2(C)C` [11K, (6aS,9S,10aS)-3-(3,5-Bis(trifluoromethyl)phenyl)-6,6,9-trimethyl-6a,7,8,9,10,10a-hexahydro-6H-benzo[c]chromen-1-ol], the inhibition at 10 µM was -26.7% on human CB1 receptor [1] and 11.2% at human CB2 receptor [3].

`C[C@H]1CC[C@H]2[C@H](C1)c1c(O)cc(-c3ccc4c(c3)OCO4)cc1OC2(C)C` [11B, (6aS,9S,10aS)-3-(Benzo[d][1,3]dioxol-5-yl)-6,6,9-trimethyl-6a,7,8,9,10,10a-hexahydro-6H-benzo[c]chromen-1-ol]: the inhibition at 10 µM at human CB1 receptor [1] is 30.8%. Besides, on human CB2 receptor [3], the inhibition constant Ki was 117 ± 11.7 nM and the inhibition at 10 µM was found to be 67%. For the same compound, the IC50 on human CB2 receptor [3] (setting [6]) is ≤ 3200 nM.

Turning to `C[C@H]1CC[C@H]2[C@H](C1)c1c(O)cc(-c3ccccc3)cc1OC2(C)C` [11A, (6aS,9S,10aS)-6,6,9-Trimethyl-3-phenyl-6a,7,8,9,10,10a-hexahydro-6H-benzo[c]chromen-1-ol], the inhibition at 10 µM on human CB1 receptor [1] was determined as 34.3%; on human CB2 receptor [3], 57.3%. This compound also yielded a Ki on human CB2 receptor [3] of 1570 ± 836 nM. Moreover, the IC50 on human CB2 receptor [3] (setting [6]) was ≤ 3200 nM; at human CB2 receptor [3] (setting [7]), 3150 ± 1670 nM.

As for `CCCCCc1cc(O)c2c(c1)OC(C)(C)[C@@H]1CCC(C)=C[C@@H]21` [dronabinol], the “potency relative to the (+)-trans-isomer of Δ9-THC” value in assay [5] is 6–100 times.

`C[C@H]1CC[C@H]2[C@H](C1)c1c(O)cc(-c3ccoc3)cc1OC2(C)C` [11D, (6aS,9S,10aS)-3-(Furan-3-yl)-6,6,9-trimethyl-6a,7,8,9,10,10a-hexahydro-6H-benzo[c]chromen-1-ol]: the inhibition at 10 µM was 34% on human CB1 receptor [1] and 44.4% on human CB2 receptor [3].

For `CCCCCC/C=C/c1cc(O)c2c(c1)OC(C)(C)[C@H]1CC[C@H](C)C[C@H]21` [11E, (6aS,9S,10aS)-6,6,9-Trimethyl-3-((E)-oct-1-en-1-yl)-6a,7,8,9,10,10a-hexahydro-6H-benzo[c]chromen-1-ol], at human CB1 receptor [4], it took 239 ± 68 nM to reach a half-maximal effect (EC50). Moreover, the “functional behavior at CB1” value at human CB1 receptor [4] is listed as “agonist”. Also, the IC50 was 684 ± 326 nM on human CB1 receptor [1], ≤ 3200 nM at human CB2 receptor [3] (setting [6]) and 1150 ± 212 nM at human CB2 receptor [3] (setting [7]). Besides, the Ki at human CB1 receptor [1] stood at 342 ± 95.8 nM; on human CB2 receptor [3], 573 ± 106 nM. Also, the inhibition at 10 µM came out at 66.8% at human CB1 receptor [1] and 50.4% at human CB2 receptor [3].

In the case of `C[C@H]1CC[C@H]2[C@H](C1)c1c(O)cc(/C=C/c3ccc(Cl)cc3)cc1OC2(C)C` [11G, (6aS,9S,10aS)-3-((E)-4-Chlorostyryl)-6,6,9-trimethyl-6a,7,8,9,10,10a-hexahydro-6H-benzo[c]chromen-1-ol], the inhibition at 10 µM was found to be 7.54% at human CB1 receptor [1] and 8.7% at human CB2 receptor [3].

In the case of `C[C@H]1CC[C@H]2[C@H](C1)c1c(O)cc(-c3ccc(C#N)cc3)cc1OC2(C)C` [11C, 4-((6aS,9S,10aS)-1-Hydroxy-6,6,9-trimethyl-6a,7,8,9,10,10a-hexahydro-6H-benzo[c]chromen-3-yl)benzonitrile], the inhibition at 10 µM on human CB1 receptor [1] was -7.02%; at human CB2 receptor [3] it was 22.1%.

In the case of `C[C@H]1CC[C@H]2[C@H](C1)c1c(O)cc(/C=C/c3ccc(C(F)(F)F)cc3)cc1OC2(C)C` [11F, (6aS,9S,10aS)-6,6,9-Trimethyl-3-((E)-4-(trifluoromethyl)styryl)-6a,7,8,9,10,10a-hexahydro-6H-benzo[c]chromen-1-ol], the inhibition at 10 µM worked out at 43.2% on human CB1 receptor [1] and 23.9% on human CB2 receptor [3].

Turning to `C[C@H]1CC[C@H]2[C@H](C1)c1c(O)cc(-c3ccc(Oc4ccccc4)cc3)cc1OC2(C)C` [11I, (6aS,9S,10aS)-6,6,9-Trimethyl-3-(4-phenoxyphenyl)-6a,7,8,9,10,10a-hexahydro-6H-benzo[c]chromen-1-ol], the values for the inhibition at 10 µM on human CB1 receptor [1] and at human CB2 receptor [3] were 34.4% and 16.3%, respectively.
